Measured values taken from ChEMBL document CHEMBL1155761, “Isolation and structure of five new cancer cell growth inhibitory bufadienolides from the Chinese traditional drug Ch'an Su” (J Nat Prod, 2001).
Values after ≈ are worked out from the molar mass of the structure shown.

Tests used:
Format in all cases: functional, cell-based
MH60 = assay: Cytotoxicity against mouse MH60 cells after 72 hrs by MTT assay; conditions: MH60, 72 h
Procedure, shortened: (§1)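 Cells seeded per well in 0.2 mL culture medium: 2 × 10^4 cells for KB and HL-60, 5 × 10^3 cells for MH-60. Treated in triplicate with graded concentrations of test samples (5 µL added per well), then incubated 72 h at 37 °C in 5% CO2.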

KB = assay: Cytotoxicity against human KB cells after 72 hrs by MTT assay; procedure, shortened: as §1
SF-268 = assay: Cytotoxicity against human SF268 cells after 72 hrs by MTT assay; conditions: SF-268, 72 h
NCI-H460 = assay: Cytotoxicity against human NCI-H460 cells after 72 hrs by MTT assay; conditions: NCI-H460, 72 h
MCF7 = assay: Cytotoxicity against human MCF7 cells after 72 hrs by MTT assay; conditions: MCF7, 72 h
BXPC-3 = assay: Cytotoxicity against human BxPC3 cells after 72 hrs by MTT assay; conditions: BXPC-3, 72 h
KM-20L2 = assay: Cytotoxicity against human KM20L2 cells after 72 hrs by MTT assay; conditions: KM-20L2, 72 h
HL-60 = assay: Cytotoxicity against human HL60 cells after 72 hrs by MTT assay; conditions: HL-60, 72 h; procedure, shortened: as §1
DU-145 = assay: Cytotoxicity against human DU145 cells after 72 hrs by MTT assay; conditions: DU-145, 72 h

Row | Structure (SMILES) | IC50 (MH60) | IC50 (KB) | IC50 (SF-268) | IC50 (NCI-H460) | IC50 (MCF7) | IC50 (BXPC-3) | IC50 (KM-20L2) | IC50 (HL-60) | IC50 (DU-145)
1 | CC(=O)O[C@H]1[C@H]2O[C@]23[C@@H]2C[C@H](O)[C@@H]4C[C@@H](O)CC[C@]4(C)[C@H]2CC[C@]3(C)[C@H]1c1ccc(=O)oc1 | > 25 µg/mL | 0.87 µg/mL (≈ 1.9 µM) | 0.32 µg/mL (≈ 0.698 µM) | 0.74 µg/mL (≈ 1.61 µM) | 0.36 µg/mL (≈ 0.785 µM) | 0.46 µg/mL (≈ 1 µM) | 0.28 µg/mL (≈ 0.611 µM) | 0.038 µg/mL (≈ 0.0829 µM) | 0.21 µg/mL (≈ 0.458 µM)
2 | C[C@]12CC[C@H](O)C[C@H]1CC[C@@H]1[C@@H]2CC[C@]2(C)[C@@H](c3ccc(=O)oc3)[C@@H](O)[C@H]3O[C@]132 [DESACETYLCINOBUFAGIN] | > 25 µg/mL | 0.44 µg/mL (≈ 1.1 µM) | – | – | – | – | – | 1 µg/mL (≈ 2.5 µM) | –
3 | C[C@]12CC[C@H](O)C[C@H]1CC[C@@H]1[C@@H]2CC[C@]2(C)[C@@H](c3ccc(=O)oc3)[C@@H](O)C[C@]12O [DESACETYLBUFOTALIN] | > 25 µg/mL | 0.79 µg/mL (≈ 1.96 µM) | – | – | – | – | – | 0.025 µg/mL (≈ 0.0621 µM) | –
4 | C[C@]12CC[C@H](O)C[C@@]1(O)CC[C@@H]1[C@@H]2CC[C@]2(C)[C@@H](c3ccc(=O)oc3)CC[C@]12O [TELOCINOBUFAGIN] | > 25 µg/mL | 1.3 µg/mL (≈ 3.23 µM) | – | – | – | – | – | < 0.01 µg/mL | –
5 | C[C@]12CC[C@H]3[C@@H](CC[C@@H]4C[C@@H](O)CC[C@@]43CO)[C@]13O[C@@H]3C[C@@H]2c1ccc(=O)oc1 | > 25 µg/mL | 1.2 µg/mL (≈ 3 µM) | 0.25 µg/mL (≈ 0.624 µM) | 0.44 µg/mL (≈ 1.1 µM) | 0.33 µg/mL (≈ 0.824 µM) | 0.63 µg/mL (≈ 1.57 µM) | 0.45 µg/mL (≈ 1.12 µM) | 0.48 µg/mL (≈ 1.2 µM) | 0.38 µg/mL (≈ 0.949 µM)
6 | CC(=O)O[C@H]1C[C@]2(O)[C@@H]3CC[C@@H]4C[C@@H](O)CC[C@]4(C)[C@H]3CC[C@]2(C)[C@H]1c1ccc(=O)oc1 [BUFOTALIN] | > 25 µg/mL | 0.19 µg/mL (≈ 0.427 µM) | – | – | – | – | – | < 0.01 µg/mL | –
7 | CC(=O)O[C@H]1[C@H]2O[C@]23[C@@H]2CC[C@@H]4C[C@@H](O)CC[C@]4(C)[C@H]2CC[C@]3(C)[C@H]1c1ccc(=O)oc1 [CINOBUFAGIN] | > 25 µg/mL | 0.21 µg/mL (≈ 0.475 µM) | – | – | – | – | – | < 0.01 µg/mL | –
8 | C[C@]12CC[C@H]3[C@@H](CC[C@@H]4C[C@@H](O)CC[C@@]43C=O)[C@@]1(O)CC[C@@H]2c1ccc(=O)oc1 | > 25 µg/mL | – | 0.0047 µg/mL (≈ 0.0117 µM) | 0.018 µg/mL (≈ 0.0449 µM) | 0.0072 µg/mL (≈ 0.018 µM) | 0.014 µg/mL (≈ 0.035 µM) | 0.0082 µg/mL (≈ 0.0205 µM) | < 0.01 µg/mL | 0.0046 µg/mL (≈ 0.0115 µM)
9 | C[C@]12CC[C@H](O)C[C@H]1CC[C@@H]1[C@@H]2CC[C@]2(C)[C@@H](c3ccc(=O)oc3)CC[C@]12O [BUFALIN] | > 25 µg/mL | 0.67 µg/mL (≈ 1.73 µM) | – | – | – | – | – | < 0.01 µg/mL | –
10 | C[C@]12CC[C@H]3[C@@H](CC[C@@H]4C[C@@H](O)CC[C@@]43CO)[C@]13O[C@@H]3[C@H](O)[C@@H]2c1ccc(=O)oc1 | > 25 µg/mL | 3.9 µg/mL (≈ 9.36 µM) | – | – | – | – | – | 0.49 µg/mL (≈ 1.18 µM) | –
11 | CC(=O)O[C@H]1[C@H]2O[C@]23[C@@H]2CC[C@@H]4C[C@@H](O)CC[C@]4(C)[C@H]2C[C@@H](O)[C@]3(C)[C@H]1c1ccc(=O)oc1 | > 25 µg/mL | 0.79 µg/mL (≈ 1.72 µM) | – | – | – | – | – | < 0.01 µg/mL | –
12 | C[C@]12CC[C@H](O)C[C@H]1CC[C@@H]1[C@@H]2[C@H](O)C[C@]2(C)[C@@H](c3ccc(=O)oc3)CC[C@]12O [GAMABUFOTALIN] | > 25 µg/mL | 0.75 µg/mL (≈ 1.86 µM) | – | – | – | – | – | 0.014 µg/mL (≈ 0.0348 µM) | –
13 | CC(=O)O[C@H]1C[C@]2(O)[C@@H]3CC[C@]4(O)C[C@@H](O)CC[C@]4(C)[C@H]3CC[C@]2(C)[C@H]1c1ccc(=O)oc1 | > 25 µg/mL | 0.2 µg/mL (≈ 0.434 µM) | 0.033 µg/mL (≈ 0.0717 µM) | 0.048 µg/mL (≈ 0.104 µM) | 0.046 µg/mL (≈ 0.0999 µM) | 0.11 µg/mL (≈ 0.239 µM) | 0.034 µg/mL (≈ 0.0738 µM) | < 0.01 µg/mL | 0.024 µg/mL (≈ 0.0521 µM)
14 | C[C@]12CC[C@H](OC=O)C[C@H]1CC[C@@H]1[C@@H]2CC[C@]2(C)[C@@H](c3ccc(=O)oc3)C[C@H]3O[C@]132 | 8.1 µg/mL (≈ 19.6 µM) | 3.4 µg/mL (≈ 8.24 µM) | 0.38 µg/mL (≈ 0.921 µM) | 0.53 µg/mL (≈ 1.28 µM) | 0.6 µg/mL (≈ 1.45 µM) | 1.6 µg/mL (≈ 3.88 µM) | 0.54 µg/mL (≈ 1.31 µM) | 1 µg/mL (≈ 2.42 µM) | 0.42 µg/mL (≈ 1.02 µM)
15 | C[C@]12CC[C@H]3[C@@H](CC[C@@H]4C[C@@H](O)CC[C@@]43C=O)[C@]13OC3[C@H](O)[C@@H]2c1ccc(=O)oc1 (some centres not stated) | > 25 µg/mL | 0.65 µg/mL (≈ 1.57 µM) | > 1 µg/mL | > 1 µg/mL | > 1 µg/mL | > 1 µg/mL | > 1 µg/mL | 3 µg/mL (≈ 7.24 µM) | > 1 µg/mL
16 | C[C@]12[C@H](CC[C@@H]3[C@@H]1CC[C@]1(C)[C@@H](c4ccc(=O)oc4)CC[C@]31O)C[C@@H](O)C[C@H]2O | > 25 µg/mL | 0.19 µg/mL (≈ 0.472 µM) | 0.0044 µg/mL (≈ 0.0109 µM) | 0.014 µg/mL (≈ 0.0348 µM) | 0.012 µg/mL (≈ 0.0298 µM) | 0.024 µg/mL (≈ 0.0596 µM) | 0.011 µg/mL (≈ 0.0273 µM) | < 0.01 µg/mL | 0.005 µg/mL (≈ 0.0124 µM)
17 | C[C@]12CC[C@H](O)C[C@@]1(O)CC[C@@H]1[C@@H]2CC[C@]2(C)[C@@H](c3ccc(=O)oc3)[C@@H](O)[C@H]3O[C@]132 [DESACETYLCINOBUFOTALIN] | > 25 µg/mL | 10 µg/mL (≈ 24 µM) | – | – | – | – | – | 4.3 µg/mL (≈ 10.3 µM) | –
18 | C[C@]12CC[C@H](O)C[C@H]1CC[C@@H]1[C@@H]2CC[C@]2(C)[C@@H](c3ccc(=O)oc3)C[C@H]3O[C@]132 [BUFOGENIN] | 10 µg/mL (≈ 26 µM) | 1.3 µg/mL (≈ 3.38 µM) | – | – | – | – | – | 0.5 µg/mL (≈ 1.3 µM) | –
19 | CC(=O)O[C@H]1[C@H]2O[C@]23[C@@H]2CC[C@]4(O)C[C@@H](O)CC[C@]4(C)[C@H]2CC[C@]3(C)[C@H]1c1ccc(=O)oc1 [CINOBUFOTALIN] | > 25 µg/mL | 0.37 µg/mL (≈ 0.807 µM) | – | – | – | – | – | 0.047 µg/mL (≈ 0.102 µM) | –
20 | C[C@]12CC[C@H](O)C[C@H]1CC[C@@H]1[C@@H]2C[C@@H](O)[C@]2(C)[C@@H](c3ccc(=O)oc3)C[C@H]3O[C@]132 | > 25 µg/mL | 0.97 µg/mL (≈ 2.42 µM) | 0.046 µg/mL (≈ 0.115 µM) | 0.017 µg/mL (≈ 0.0424 µM) | 0.066 µg/mL (≈ 0.165 µM) | 0.12 µg/mL (≈ 0.3 µM) | 0.012 µg/mL (≈ 0.03 µM) | 0.045 µg/mL (≈ 0.112 µM) | 0.041 µg/mL (≈ 0.102 µM)
